Measurements: ChEMBL document CHEMBL1150329, “The discovery of fused pyrrole carboxylic acids as novel, potent D-amino acid oxidase (DAO) inhibitors” (Bioorg Med Chem Lett, 2008)
Active and inactive are the calls of the source. The calls are words filed in the database; no cut-off is given here.

How the values were obtained:
D-amino-acid oxidase = D-amino-acid oxidase (Homo sapiens, UniProt P14920); assay: Inhibition of human DAO
D-aspartate oxidase = target: T1, D-aspartate oxidase (Homo sapiens, UniProt Q99489); assay: Inhibition of human DDO
T1 sequence (Q99489 whole entry): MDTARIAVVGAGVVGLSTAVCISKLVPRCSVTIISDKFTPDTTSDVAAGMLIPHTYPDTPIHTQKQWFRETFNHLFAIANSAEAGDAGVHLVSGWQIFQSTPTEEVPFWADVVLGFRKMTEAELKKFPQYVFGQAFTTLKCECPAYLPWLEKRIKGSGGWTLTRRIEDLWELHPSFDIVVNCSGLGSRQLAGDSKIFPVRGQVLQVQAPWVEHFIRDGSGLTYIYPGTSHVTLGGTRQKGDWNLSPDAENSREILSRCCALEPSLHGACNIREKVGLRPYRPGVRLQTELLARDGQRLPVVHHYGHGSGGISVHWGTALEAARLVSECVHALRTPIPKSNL

[1] = Inhibition of CYP3C9; assay type: ADME
Cytochrome P450 2D6 = Cytochrome P450 2D6 (Homo sapiens, UniProt P10635); assay: Inhibition of CYP2D6; assay type: ADME
Sequence of Cytochrome P450 2D6 (P10635 whole entry): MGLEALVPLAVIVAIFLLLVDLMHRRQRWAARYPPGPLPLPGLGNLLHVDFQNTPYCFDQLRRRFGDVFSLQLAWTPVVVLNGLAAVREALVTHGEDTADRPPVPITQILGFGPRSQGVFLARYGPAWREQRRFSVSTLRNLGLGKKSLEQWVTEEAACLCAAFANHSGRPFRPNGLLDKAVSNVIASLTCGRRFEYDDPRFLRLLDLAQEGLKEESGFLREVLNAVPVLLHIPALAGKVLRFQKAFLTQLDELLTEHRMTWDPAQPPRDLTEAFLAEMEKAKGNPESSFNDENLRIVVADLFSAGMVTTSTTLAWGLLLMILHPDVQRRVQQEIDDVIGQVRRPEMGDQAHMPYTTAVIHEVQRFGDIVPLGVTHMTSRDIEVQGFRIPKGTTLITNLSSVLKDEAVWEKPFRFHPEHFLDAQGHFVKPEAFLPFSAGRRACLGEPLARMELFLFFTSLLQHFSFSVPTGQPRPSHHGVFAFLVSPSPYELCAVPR

Cytochrome P450 3A4 = Cytochrome P450 3A4 (Homo sapiens, UniProt P08684); assay: Inhibition of CYP3A4; assay type: ADME
Sequence of Cytochrome P450 3A4 (P08684 whole entry): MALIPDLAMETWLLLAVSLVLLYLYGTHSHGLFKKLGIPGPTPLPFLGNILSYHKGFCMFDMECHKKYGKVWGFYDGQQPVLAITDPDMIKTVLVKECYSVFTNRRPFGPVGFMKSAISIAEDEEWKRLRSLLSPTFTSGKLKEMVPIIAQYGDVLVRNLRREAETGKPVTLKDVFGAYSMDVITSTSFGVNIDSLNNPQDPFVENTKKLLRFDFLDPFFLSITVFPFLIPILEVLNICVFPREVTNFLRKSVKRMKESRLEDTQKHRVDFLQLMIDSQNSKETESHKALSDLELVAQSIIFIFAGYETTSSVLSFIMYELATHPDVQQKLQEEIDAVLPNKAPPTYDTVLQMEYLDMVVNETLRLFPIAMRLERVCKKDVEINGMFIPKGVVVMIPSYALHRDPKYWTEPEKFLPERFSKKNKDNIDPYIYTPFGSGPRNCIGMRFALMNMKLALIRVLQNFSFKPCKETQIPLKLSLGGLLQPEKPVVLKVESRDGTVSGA

Rattus norvegicus [2] = assay: Ex vivo inhibition of DAO in ip dosed rat cerebellum; assay type: functional, organism-based
Procedure, shortened: (§1)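 Rats were given 25, 75 or 150 mg/kg ip. DAO enzyme activity was measured ex vivo in kidney and cerebellum at 1, 2 and 4 h after dosing and compared with vehicle-dosed rats. Time and treatment effects were tested by two-way ANOVA, with Bonferroni post tests for individual dose-versus-vehicle comparisons.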

Rattus norvegicus [3] = assay: Ex vivo inhibition of DAO in rat cerebellum at 25 mg/kg, ip after 1 hr; assay type: functional, organism-based; design: dose 25 mg/kg; procedure, shortened: as §1
Rattus norvegicus [4] = assay: Ex vivo inhibition of DAO in ip dosed rat kidney; assay type: functional, organism-based; procedure, shortened: as §1

Sequence of D-amino-acid oxidase (P14920 whole entry): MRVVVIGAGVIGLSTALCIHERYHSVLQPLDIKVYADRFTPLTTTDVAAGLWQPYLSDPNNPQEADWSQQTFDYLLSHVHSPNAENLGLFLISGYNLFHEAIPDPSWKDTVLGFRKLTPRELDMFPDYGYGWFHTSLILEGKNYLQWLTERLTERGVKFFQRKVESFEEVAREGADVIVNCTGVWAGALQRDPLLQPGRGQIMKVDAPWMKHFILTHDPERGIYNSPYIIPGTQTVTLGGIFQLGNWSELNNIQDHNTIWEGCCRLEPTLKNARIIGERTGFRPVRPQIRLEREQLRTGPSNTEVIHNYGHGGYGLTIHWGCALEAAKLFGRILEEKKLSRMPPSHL

| Structure (SMILES) | IC50 (D-amino-acid oxidase) | also measured |
| --- | --- | --- |
| O=C(O)c1cc2oc(-c3ccc(Cl)cc3Cl)cc2[nH]1 | > 5 µM |  |
| O=C(O)c1ccc[nH]1 | > 5 µM |  |
| O=C(O)c1cc(Cl)c(Cl)o1 | 0.343 µM | IC50 (D-aspartate oxidase): > 5 µM |
| N#Cc1csc2cc(C(=O)O)[nH]c12 | 1.15 µM |  |
| O=C(O)c1cc2occ(CO)c2[nH]1 | > 5 µM |  |
| O=C(O)c1cc2occ(-c3cccc(Cl)c3)c2[nH]1 | > 5 µM |  |
| Oc1noc2cc(Cl)ccc12 |  | IC50 (D-aspartate oxidase): > 5 µM |
| O=C(O)c1cc2oc(-c3cccc(Cl)c3)cc2[nH]1 | > 5 µM |  |
| O=C(O)c1cc2oc(-c3ccccc3)cc2[nH]1 | > 5 µM |  |
| O=C(O)c1cc2occ(-c3ccc(Cl)cc3)c2[nH]1 | > 5 µM |  |
| O=C(O)c1cc2occc2[nH]1 |  | IC50 (D-aspartate oxidase): > 5 µM; Activity (Rattus norvegicus [2]): Active; Activity (Rattus norvegicus [3]): inactive; IC50 [1]: > 10 µM; IC50 (Cytochrome P450 2D6): > 10 µM; Activity (Rattus norvegicus [4]): Active; IC50 (Cytochrome P450 3A4): > 10 µM |
| O=C(O)c1cc2occ(-c3cccnc3)c2[nH]1 | > 5 µM |  |
| O=C(O)c1cc2occ(Cl)c2[nH]1 | 1.43 µM |  |
| O=C(O)c1cc2ccsc2[nH]1 | 0.269 µM |  |
| Cc1oc2cc(C(=O)O)[nH]c2c1C | > 5 µM |  |
| O=C(O)c1cc2oc(-c3ccc(Cl)cc3)cc2[nH]1 | > 5 µM |  |

The next lines start with results.

| IC50 (D-amino-acid oxidase) | Structure (SMILES) | also measured |
| --- | --- | --- |
| > 5 µM | O=C(O)c1cc2oc(Cl)cc2[nH]1 |  |
| 0.516 µM | O=C(O)c1cc2scnc2[nH]1 |  |
| 0.245 µM | O=C(O)c1cc2sccc2[nH]1 | IC50 [1]: > 10 µM; IC50 (Cytochrome P450 2D6): > 10 µM; IC50 (Cytochrome P450 3A4): > 10 µM |
| > 5 µM | O=C(O)c1cc2sc(Cl)cc2[nH]1 |  |
| > 5 µM | O=C(O)c1cc2[nH]ncc2[nH]1 |  |
| > 5 µM | O=C(O)c1cc2ocnc2[nH]1 |  |
| 4.2 µM | O=C(O)c1cc2ncsc2[nH]1 |  |
| 0.745 µM | O=C(O)c1cc2ccccc2[nH]1 [INDOLE-2-CARBOXYLIC ACID] | IC50 (D-aspartate oxidase): > 5 µM |
